Most compounds without a hit are left out; they make up all but 4.9% or so of the library.
Lipid droplet – modulators of hepatic lipid droplet formation; AML12 mouse hepatocytes, oleate lipid droplets, BODIPY imaging; inhibition, % at 6.5 µM; hit rate 0.4% among 240,000; AID 1656;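 active = lipid droplet intensity inhibited by at least 50%, with more than 500 cells counted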
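Assay system: AML12 hepatocytes (mouse) / Also added: 100 µM oleic acid challenge / Times: overnight treatment with compound plus oleate / Detection: high-content imaging of BODIPY-stained droplets and DAPI nuclei / Evaluation: % inhibition of lipid droplet signal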
CHT block – inhibits the human high affinity choline transporter; B-score at 10 µM; AID 488975; CHT-expressing cells, membrane potential dye, choline response; stronger effect = lower value; hit rate 0.86% among 310,000;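 active = B-score over 3 SD under the library average, and starting fluorescence ratio not unusually high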;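 note: choline stimulus applied at its EC90 after an EC20 pre-addition; B-score computed on integrated fluorescence ratio after choline addition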
PHOSPHO1 block – inhibitors of human PHOSPHO1 phosphatase; hit rate 1.1% among 290,000; Q8TCT1; inhibition, % at 13.3 µM; recombinant PHOSPHO1, absorbance phosphatase assay; AID 1565; in the data active = inhibition above about 60%
Target sequence (Q8TCT1 whole entry, looked up): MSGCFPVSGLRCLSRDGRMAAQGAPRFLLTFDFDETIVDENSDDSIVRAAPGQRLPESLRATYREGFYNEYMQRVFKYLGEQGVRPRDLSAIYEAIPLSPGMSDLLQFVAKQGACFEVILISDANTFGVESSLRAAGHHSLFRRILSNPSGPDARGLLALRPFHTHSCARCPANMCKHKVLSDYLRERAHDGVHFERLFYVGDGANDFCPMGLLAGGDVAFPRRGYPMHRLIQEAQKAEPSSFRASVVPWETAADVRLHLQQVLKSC
HSF1 inhib – HSF1 inhibition | activity change, negative = inhibition, % at 7.5 µM (by protocol) | hit rate 0.77% among 300,000 | AID 2098 | NIH3T3-HGL HSE-luciferase, MG132-induced, luminescence 8 h; stronger effect = lower value;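 active = more than half of replicate wells show activity change below -50%, luminescence cut by over half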;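 note: luciferase reports HSF-1 transcriptional activity via heat shock element; 0% = median of DMSO wells and -100% = zero luminescence signal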
HSF1 activator – increases HSF-1 driven luciferase reporter signal; hit rate 1.7% among 300,000; NIH3T3-HGL HSF-1 luciferase reporter, MG132, 8 h; 100% = twice DMSO control signal; activation, % at 9 µM;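 active = mean replicate activation of at least 50% with a set share of replicates each reaching 50%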;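 note: 0% = median of the neutral control wells and 100% = twice that signal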
CHT allo act – human CHT allosteric activation; hit rate 0.49% among 310,000; CHT-expressing cells, membrane potential dye, choline EC20; stronger effect = higher value; LV-AA mutant CHT in HEK293 cells; B-score at 10 µM;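 active = initial fluorescence not abnormally high and integrated response B-score, plate-corrected, over 3 SD above library mean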
Starred values were filed as active, the others as inactive; i = inactive; . = not tested or not shown.

SMILES	Lipid droplet	CHT block	PHOSPHO1 block	HSF1 inhib	HSF1 activator	CHT allo act
COc1cccc(CN2CCN(C(=O)c3oc4c(F)cccc4c3C)CC2=O)c1	0	i	29	12	34	i
C#CC(=O)N(c1cc(OC)ccc1OC)C(C(=O)NC1CCCC1)c1cccs1 (stereo not given)	.	i	27	-90*	-91	i
CCC(C)Nc1nc(-c2c[nH]c3ccccc23)cs1 (stereo not given)	-9	i	28	0	9	i
CCN(CC)S(=O)(=O)c1cccc(C(=O)NCCCN2CCOCC2)c1	.	i	-13	-7	-13	i
C=CCOC(=O)C1=C(C)NC(SCC(=O)Nc2nccs2)=C(C#N)C1c1ccc(Cl)cc1 (stereo not given)	.	i	67*	6	40	i
CN(Cc1ccccc1)C(=O)CNC(=O)Cn1cnc2ccccc2c1=O	13	i	16	-6	1	i
CNC(=S)N(CCc1c(C)[nH]c2ccc(F)cc12)Cc1cccnc1	.	i	31	-86*	-89	i
COc1ccc(/C(N)=N/OC(=O)/C=C/c2ccccc2)cc1	10	i	-131	35	54*	i
O=C(Nc1ccc(C(=O)N2CCOCC2)cc1)c1cccc(Br)c1	2	i	9	11	9	i
COC(=O)c1ccc(Oc2ccc(S(=O)(=O)N3CCCCC3)cc2N)cc1	-1	i	33	-6	-1	i
COc1cccc2oc3ccc(C#Cc4ccccn4)cc3c(=O)c12	9	i	-2	34	61*	i
FC(F)(F)c1cnc(-n2cc[nH]c2=S)c(Cl)c1	.	i	98*	-11	-8	i
COc1ccccc1-c1ccc(SCc2ccccc2F)nn1	-10	i	7	6	33	i
COc1ccc(-c2nsc3c(N4CCCCC4C)ncnc23)cc1 (stereo not given)	7	i	37	-95*	-96	i
Cc1ccc(Sc2cc(Cl)nc(N)n2)cc1	.	i	22	0	5	i
O=c1c2cc(NC(=S)NC3CCN(Cc4ccccc4)CC3)ccc2nc2n1CCCCC2	26	i	20	1	1	i
COC(=O)Cn1c2c(c3cc(C)ccc31)CCCC2	.	i	3	-8	4	i
CC(=O)c1ccccc1C(=O)N1CCC(n2nccc2NC(=O)C2CC2)CC1	3	i	66*	-2	-7	i
NS(=O)(=O)c1ccc(CNC(=O)Cc2c(F)cccc2Cl)cc1	1	i	-1	-3	3	i
O=C(CCCc1ccccc1)Nc1ccc2c(c1)OCCO2	12	i	-30	36	75*	i
Cc1ccccc1OC(=O)n1c(=S)oc2cc(Cl)ccc21	1	i	103*	2	19	i
Cn1cccc1Cc1nnc(SCC(=O)NCc2ccccc2)n1-c1ccc(F)cc1	.	i	11	5	11	i
O=C1OCCC1Sc1nc2cc(Cl)ccc2n1Cc1ccccc1 (stereo not given)	.	i	89*	7	-3	i
CCCCOC(=O)c1ccc(NC(=O)c2ccoc2C)cc1	14	i	16	25	39	i
O=C(Nc1ccccc1N1CCCCC1)C1CCN(S(=O)(=O)c2ccccc2C(F)(F)F)CC1	.	i	.	-58*	-69	i
SMILES	Lipid droplet	CHT block	PHOSPHO1 block	HSF1 inhib	HSF1 activator	CHT allo act
CCCCNC(=S)NC(=O)c1ccc([N+](=O)[O-])cc1	.	i	24	2	14	i
Cc1ccc2nc(NCc3ccccc3)c(C=O)c(=O)n2c1	11	i	-2	57	90*	i
Cc1occc1C(=O)NNC1=CC(=O)CC(C)(C)C1	8	i	-9	8	9	i
COc1cc(C2C(C#N)=C(N)OC3=C2C(=O)CCC3)c([N+](=O)[O-])cc1OC (stereo not given)	.	i	4	-77*	-83	i
O=C1Oc2ccccc2C(=O)/C1=C/N1CCN(c2ccccc2F)CC1	-7	i	7	-2	7	i
CCOc1ccc2nc(SCc3ccccc3C#N)sc2c1	.	i	9	68	115*	i
CCOC(=O)Cc1csc(NC(=O)Cc2cccs2)n1	.	i	2	8	6	i
CCN(CC)S(=O)(=O)c1ccc2c(c1)c(=O)c(C(=O)NCc1ccco1)cn2C	9	i	-8	-90*	-93	i
CSc1nc(N2CCOCC2)c2c(c1C#N)CC(C(C)C)OC2 (stereo not given)	-3	i	44	-3	-5	i
C=CCN1C(=O)c2cccc3c(N4CCCCC4)ccc(c23)C1=O	-17	i	-10	13	40	i
CCOC(=O)N1CCN(C2CCCN(C(=O)c3ccccc3C(F)(F)F)C2)CC1 (stereo not given)	1	.	.	1	10	.
O=C(Cn1nnc(-c2cccs2)n1)NCc1ccco1	-7	i	64*	1	3	i
CC(C)(C)NC(=O)N1CCN(c2nc3ccc(Cl)cc3s2)CC1	6	i	38	-1	9	i
Cc1ccc2nc(N3CCN(C)CC3)c(C#N)cc2c1	.	i	5	-2	12	i
Cc1cc(C)nc(NC(=O)/C=C/c2ccccc2Cl)n1	-3	i	18	20	18	i
O=C(c1cc(COc2ccc3ncccc3c2)on1)N1CCCC(O)C1 (stereo not given)	13	i	48	-4	-18	i
CN(C)c1cccc(/C=C(\C#N)c2ccccc2)c1	6	i	47	36	63*	i
Clc1ncccc1-c1nc2ccccc2s1	15	i	61*	9	2	i
Cc1ccc(NC(=O)C2CCCN(c3ncccn3)C2)cc1F (stereo not given)	.	i	0	23	60*	i
O=C(O)CSc1c(-c2ccccc2)c2cc(Cl)ccc2[nH]c1=O	-2	i	-11	-5	-1	i
CC(C)C1Cc2c(C#N)c(N)n(C)c(=S)c2CO1 (stereo not given)	.	i	68*	-52*	-63	i
O=C(O)/C=C/C(=O)Nc1c(F)cccc1F	0	i	16	-9	-1	i
CCOC(=O)C1=NN(C(=O)c2ccccc2)C(O)(c2ccc(C)cc2)C1 (stereo not given)	3	i	-4	227	318*	i
CCOC(=O)c1c(-c2ccc(C)o2)csc1NC(=O)CSc1nnc(C)s1	.	i	24	24	33	i
COc1cc(OC)cc(-c2nnc(NC(=O)c3ccc4c(c3)OCCO4)o2)c1	17	i	63*	-6	-12	i
Cc1c(C(=O)OCC2CCCO2)[nH]c2c1C(=O)CC(c1ccco1)C2 (stereo not given)	.	i	31	18	57*	i
